The structures appear in SMILES notation.

Common to all, as to format: ADME
A short description of data set [1]: (§1) Pseudo-first-order rate constant for the decomposition of compound at 25 degree C in presence of HCl at pH 1.00. As to conditions: buffer. In a few lines: (§2)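 Hydrolysis run in 5 vol % CH3CN-H2O, ionic strength 0.50 M (KCl), HCl solution, (25.0 ± 0.1) °C. pH meter readings corrected as pH = reading − 0.05, calibrated on standardized HCl. Progress followed by repetitive UV absorbance scans. Absorbance vs. time at 266.5 and 245 nm fit by least squares to the rate equation for two consecutive first-order processes, giving pseudo-first-order rate constants.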

Data set [2] can be described thus: Pseudo-first-order rate constant for the decomposition of compound at 25 degree C in presence of HCl at pH 1.30. Conditions: buffer, pH 1.3. In a few lines: as §2
Data set [3] is described as follows: Pseudo-first-order rate constant for the decomposition of compound at 25 degree C in presence of HCl at pH 1.59. As to conditions: buffer. In a few lines:
as §2

The nature of data set [4]: (§3) Pseudo-first-order rate constant for the decomposition of compound at 25 degree C in presence of HCl at pH 2.00. Conditions: buffer. In a few lines: as §2
A short description of data set [5]: Pseudo-first-order rate constant for the decomposition of compound at 25 degree C in presence of HCl at pH 2.31. As to conditions: buffer. The procedure, abridged: as §2
A short description of data set [6]: Pseudo-first-order rate constant for the decomposition of compound at 25 degree C in presence of HCl at pH 2.62. As to conditions: buffer. In a few lines: as §2
Data set [7] in a line: Pseudo-first-order rate constant for the decomposition of compound at 25 degree C in presence of HCl at pH 1.00; Too fast to measure by conventional methods. As to conditions: buffer. In a few lines: (§4)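 Hydrolysis followed by UV absorbance (repetitive scans; traces at 266.5 and 245 nm) at 25.0 ± 0.1 °C in 5 vol % CH3CN-H2O, ionic strength 0.50 M (KCl). Media were HCl solutions, or acetate or phosphate buffers at 0.01 M total buffer. Meter pH was corrected by subtracting 0.05. Rate constants came from fitting absorbance vs. time to a first-order or two-consecutive-first-order equation.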

Data set [8] in a line: Pseudo-first-order rate constant for the decomposition of compound at 25 degree C in presence of HCl at pH 2.00; Too fast to measure by conventional methods. Conditions: buffer. The procedure, abridged:
as §4

Data set [9] can be described thus: as §1. Conditions: buffer. In a few lines: as §4
This is another data set of the same source.

The nature of data set [10]: as §3. Conditions: buffer. The procedure, abridged:
as §4
This is another data set of the same source.

Data set [11] is described as follows: Pseudo-first-order rate constant for the decomposition of compound at 25 degree C in presence of HCl at pH 3.02. Conditions: buffer. The procedure, abridged:
as §4

The nature of data set [12]: Pseudo-first-order rate constant for the decomposition of compound at 25 degree C in presence of K2HPO4/[…]/HCl at pH 5.75. Conditions: buffer. In a few lines: as §4
The nature of data set [13]: Pseudo-first-order rate constant for the decomposition of compound at 25 degree C in presence of K2HPO4/[…]/HCl at pH 6.77. Conditions: buffer. In a few lines: as §4
A short description of data set [14]: Pseudo-first-order rate constant for the decomposition of compound at 25 degree C in presence of K2HPO4/[…]/HCl at pH 7.55. As to conditions: buffer. In a few lines: as §4
The nature of data set [15]: Pseudo-first-order rate constant for the decomposition of compound at 25 degree C in presence of KOAc/HCl at pH 3.71. As to conditions: buffer. In a few lines: as §4
The nature of data set [16]: Pseudo-first-order rate constant for the decomposition of compound at 25 degree C in presence of KOAc/HCl at pH 4.60. As to conditions: buffer, pH 4.6. The procedure, abridged: as §4
The nature of data set [17]: Pseudo-first-order rate constant for the decomposition of compound at 25 degree C in presence of KOAc/HCl at pH 5.64. Conditions: buffer. In a few lines:
as §4

Consider `CC(=O)N=C1C=CC(=O)C=C1`, for which the “k''” value in data set [1] was 0.00639 s⁻¹; in data set [2] it was 0.0034 s⁻¹; in data set [3] it was 0.0019 s⁻¹; in [4], 0.000977 s⁻¹; in [5] it was 0.000703 s⁻¹; in data set [6], 0.000575 s⁻¹.
For `CCOc1ccc(N(OC(=O)C(C)(C)C)C(C)=O)cc1`, the “k'” value is “Too fast to measure by conventional methods” in data set [7]; “Too fast to measure by conventional methods” in data set [8]; 0.155 s⁻¹ in data set [11]; 0.000303 s⁻¹ in data set [12]; 0.0000512 s⁻¹ in data set [13]; 0.0000288 s⁻¹ in data set [14]. The “k'” value in data set [15] came out at 0.0246 s⁻¹; in data set [16], 0.0037 s⁻¹; in [17], 0.000394 s⁻¹. Also, the “k''” value in [1] was determined as 0.00606 s⁻¹; in [4], 0.000996 s⁻¹; in data set [11], 0.000476 s⁻¹; in data set [12], 0.00287 s⁻¹; in [15], 0.000471 s⁻¹; in [16], 0.000642 s⁻¹. The “k''” value in [17] came out at 0.00261 s⁻¹. Moreover, the k0 was determined as 0.0271 s⁻¹ in [9]; 0.0252 s⁻¹ in data set [10]; 0.0205 s⁻¹ in [11]; 0.0226 s⁻¹ in [12]; 0.0219 s⁻¹ in [13]; 0.0214 s⁻¹ in data set [14]. Besides, the k0 turned out to be 0.0246 s⁻¹ in data set [15], 0.0263 s⁻¹ in data set [16] and 0.0224 s⁻¹ in data set [17].

These data come from ChEMBL document CHEMBL1123549, “Detection of N-acetyl-p-benzoquinone imine produced during the hydrolysis of the model phenacetin metabolite N-(pivaloyloxy)phenacetin” (J Med Chem, 1986).
